The values below come from ChEMBL document CHEMBL4024758, “Structure-Based Design and Discovery of New M2 Receptor Agonists” (J Med Chem, 2017).

Calls of active or inactive are those of the source. The rule behind the calls is not given here. A value given as a limit tells only on which side of the number the result lay.

Experiment [1] has as its target T1, Muscarinic acetylcholine receptor M2 (Homo sapiens, UniProt P08172).
T1 sequence (P08172 whole entry): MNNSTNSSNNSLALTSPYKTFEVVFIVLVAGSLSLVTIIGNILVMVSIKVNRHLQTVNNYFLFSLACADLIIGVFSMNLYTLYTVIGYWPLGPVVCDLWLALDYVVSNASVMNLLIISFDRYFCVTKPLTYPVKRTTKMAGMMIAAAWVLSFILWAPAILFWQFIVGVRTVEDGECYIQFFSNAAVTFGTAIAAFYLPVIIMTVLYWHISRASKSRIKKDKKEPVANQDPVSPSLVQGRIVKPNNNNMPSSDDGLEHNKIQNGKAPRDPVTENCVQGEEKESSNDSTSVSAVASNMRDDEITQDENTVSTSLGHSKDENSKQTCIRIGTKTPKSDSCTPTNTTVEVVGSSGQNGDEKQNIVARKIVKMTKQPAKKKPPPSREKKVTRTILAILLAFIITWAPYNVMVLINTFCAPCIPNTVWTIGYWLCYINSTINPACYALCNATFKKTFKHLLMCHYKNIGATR
Put plainly: Agonist activity at recombinant human muscarinic M2 receptor expressed in HEK293 cells assessed as inhibition of forskolin-mediated cAMP accumulation after 10 mins by FRET assay. It is filed as functional, cell-based.

Experiment [2] addresses T2, Muscarinic acetylcholine receptor M1 (Homo sapiens, UniProt P11229).
T2 sequence (P11229 whole entry): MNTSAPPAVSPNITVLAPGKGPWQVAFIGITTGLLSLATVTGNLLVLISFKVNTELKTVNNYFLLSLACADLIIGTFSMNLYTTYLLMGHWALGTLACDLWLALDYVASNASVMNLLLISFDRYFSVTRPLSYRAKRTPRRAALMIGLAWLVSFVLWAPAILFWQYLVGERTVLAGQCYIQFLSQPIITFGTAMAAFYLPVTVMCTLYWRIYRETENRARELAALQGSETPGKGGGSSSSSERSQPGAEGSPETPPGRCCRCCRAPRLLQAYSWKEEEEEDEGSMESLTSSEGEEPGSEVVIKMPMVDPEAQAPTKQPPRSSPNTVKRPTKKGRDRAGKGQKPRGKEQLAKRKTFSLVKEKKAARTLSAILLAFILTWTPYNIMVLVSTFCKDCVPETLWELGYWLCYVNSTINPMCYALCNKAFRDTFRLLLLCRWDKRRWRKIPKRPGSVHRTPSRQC
Put plainly: Agonist activity at Gq/11 coupled recombinant human muscarinic M1 AChR expressed in CHO-FlpIn cells assessed as IP-one accumulation after 40 mins by HTRF assay. It is filed as cell-based. A general note: Time-resolved FRET reads energy transfer from a long-lived donor to a nearby acceptor.

Experiment [3] addresses T3, Muscarinic acetylcholine receptor M2 (Homo sapiens) (UniProt P08172).
T3 sequence (whole entry): T1 sequence (P08172 whole entry)
As to the kind of experiment: Agonist activity at recombinant human muscarinic M2 receptor expressed in HEK293 cells assessed as inhibition of forskolin-mediated cAMP accumulation after 10 mins by FRET assay relative to ACh. The experiment is classed as functional, cell-based. In outline:
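HEK293 cells stably expressed the Epac FRET cAMP sensor and M2AChR-tetO, induced with 2 μg/mL doxycycline and 1 mM sodium butyrate for 40 h. Basal CFP/YFP was read after 20 min at 37 °C. […] Basal was subtracted; results are from 4–5 experiments in duplicate.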
In general terms: Changes in cAMP serve as a functional read-out for many G protein-coupled receptors.

For experiment [4], the target named is T1, Muscarinic acetylcholine receptor M2. As to the kind of experiment: Agonist activity at human recombinant muscarinic M2 receptor co-expressed with Galphaqi5-HA in African green monkey COS7 cells assessed as IP accumulation after 2 hrs in presence of myo-[3H]inositol by liquid scintillation counting method. The experiment is classed as functional.
Experiment [5] deals with T2, Muscarinic acetylcholine receptor M1. Put plainly: Agonist activity at recombinant human muscarinic M1 receptor expressed in CHO cells assessed as upregulation in ERK1/2 phosphorylation after 5 mins by alphascreen assay. It is filed as cell-based. For orientation: In Alpha technology, singlet oxygen from a donor bead excites a nearby acceptor bead.
The target of experiment [6] is T1, Muscarinic acetylcholine receptor M2. As to the kind of experiment: Agonist activity at Gi/o protein-coupled recombinant human muscarinic M2 receptor expressed in CHO-FlpIn cells preincubated for 60 mins followed by [35S]GTPgammaS addition measured after 30 mins by liquid scintillation counting method. It is filed as functional, cell-based.
The target of experiment [7] is T3, Muscarinic acetylcholine receptor M2 (Homo sapiens). As to the kind of experiment: Agonist activity at Gi/o coupled recombinant human M2 mAChR expressed in CHO-FlpIn cells assessed as IP-one accumulation after 40 mins by HTRF assay. It is filed as cell-based. In outline:
(§1)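 Stably transfected CHO-FlpIn whole cells, 20000/well, grown overnight at 37 °C with 5% CO2. Cells were washed with PBS, then held 60 min at 37 °C in HEPES stimulation buffer with 50 mM LiCl, pH 7.4. ACh or test ligand was added and incubated 40 min.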

In experiment [8] the target is T4, Muscarinic acetylcholine receptor M3 (Homo sapiens, UniProt P20309). As to the kind of experiment: Displacement of [3H]N-methyl-scopolamine bromide from human recombinant muscarinic M3 receptor expressed in HEK293T cell membranes after 1 hr by liquid scintillation counting method. The experiment is classed as cell-based, HEK-293T.
Target sequence in this assay (P20309 whole entry): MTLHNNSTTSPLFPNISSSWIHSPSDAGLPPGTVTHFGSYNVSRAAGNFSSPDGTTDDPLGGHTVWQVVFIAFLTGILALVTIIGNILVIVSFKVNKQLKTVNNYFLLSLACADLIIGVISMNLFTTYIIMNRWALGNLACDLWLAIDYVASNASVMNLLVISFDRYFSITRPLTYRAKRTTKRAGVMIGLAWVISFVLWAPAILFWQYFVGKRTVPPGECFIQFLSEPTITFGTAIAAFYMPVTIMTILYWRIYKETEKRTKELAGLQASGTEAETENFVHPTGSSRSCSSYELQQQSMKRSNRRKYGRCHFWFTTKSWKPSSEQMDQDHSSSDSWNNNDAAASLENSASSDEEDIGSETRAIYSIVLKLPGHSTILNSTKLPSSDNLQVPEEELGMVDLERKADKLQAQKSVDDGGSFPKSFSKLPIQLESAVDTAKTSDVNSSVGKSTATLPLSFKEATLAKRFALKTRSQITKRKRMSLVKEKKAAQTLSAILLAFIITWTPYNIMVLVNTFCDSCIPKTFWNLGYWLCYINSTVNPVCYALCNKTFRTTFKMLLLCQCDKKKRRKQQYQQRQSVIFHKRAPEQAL
Experiment [9] addresses T1, Muscarinic acetylcholine receptor M2. Put plainly: Agonist activity at recombinant human muscarinic M2 receptor expressed in HEK293 cells co-expressing beta-arrestin assessed as increase in beta-arrestin recruitment after 24 hrs by Bright-Glo luminescence assay. The experiment is classed as cell-based. In outline:
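HEK293 cells stably expressing tTA-dependent luciferase and β-arrestin-TEV protease, transiently transfected with M2-TEV-tTA; next day plated 15000 cells/well in DMEM 1% FBS on poly-D-lysine; after ≥6 h, compounds 0–100 μM in HBSS-HEPES; following day Bright-Glo added, luminescence after 20 min; 4–5 experiments in triplicate.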

The target of experiment [10] is T2, Muscarinic acetylcholine receptor M1. Put plainly: Displacement of [3H]N-methyl-scopolamine from human recombinant muscarinic M1 receptor expressed in CHO-FlpIn cells after 6 hrs by liquid scintillation counting method. The experiment is classed as cell-based. To be noted: read-out: Ki(app).
The target of experiment [11] is T1, Muscarinic acetylcholine receptor M2. Put plainly: Displacement of [3H]N-methyl-scopolamine bromide from human recombinant muscarinic M2 receptor expressed in HEK293T cell membranes after 1 hr by liquid scintillation counting method. Further details: species or system HEK-293T.
The target in experiment [12] is T3, Muscarinic acetylcholine receptor M2 (Homo sapiens). As to the kind of experiment: Agonist activity at human recombinant muscarinic M2 receptor co-expressed with Galphaqi5-HA in African green monkey COS7 cells assessed as IP accumulation after 2 hrs in presence of myo-[3H]inositol by liquid scintillation counting method relative to carbachol. The experiment is classed as functional.

The target in experiment [13] is T5, Muscarinic acetylcholine receptor M1 (Homo sapiens) (UniProt P11229).
T5 sequence (whole entry): T2 sequence (P11229 whole entry)
Put plainly: Agonist activity at Gq/11 coupled recombinant human M1 mAChR expressed in CHO-FlpIn cells assessed as IP-one accumulation after 40 mins by HTRF assay relative to ACh. The experiment is classed as cell-based. The method, boiled down: as §1

The target in experiment [14] is T4, Muscarinic acetylcholine receptor M3.
Target sequence in this assay (P20309 whole entry): as above
Experiment [15] deals with T3, Muscarinic acetylcholine receptor M2 (Homo sapiens). As to the kind of experiment: Agonist activity at recombinant human muscarinic M2 receptor expressed in CHO cells assessed as upregulation in ERK1/2 phosphorylation after 5 mins by alphascreen assay relative to ACh. The experiment is classed as cell-based.
For experiment [16] the target is unchanged. Put plainly: Agonist activity at recombinant human muscarinic M2 receptor expressed in HEK293 cells co-expressing beta-arrestin assessed as increase in beta-arrestin recruitment after 24 hrs by Bright-Glo luminescence assay relative to ACh. It is filed as cell-based. The method, boiled down:
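HEK293 cells stably expressing tTA-dependent luciferase and β-arrestin-TEV protease were transiently transfected with M2-TEV-tTA. Next day, cells were plated at 15000/well in DMEM with 1% FBS. After ≥6 h, compound (0–100 μM, in HBSS-HEPES pH 7.4) was added. The following day, luminescence was read with Bright-Glo. Results are from 4–5 experiments in triplicate.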

In experiment [17] the target is T4, Muscarinic acetylcholine receptor M3. Put plainly: Displacement of [3H]N-methyl-scopolamine from human recombinant muscarinic M3 receptor expressed in CHO-FlpIn cells after 6 hrs by liquid scintillation counting method. It is filed as cell-based. To be noted: read-out: Ki(app).
Target sequence in this assay (P20309 whole entry): as above
For experiment [18] the target is unchanged. As to the kind of experiment: Agonist activity at Gq/11 coupled recombinant human M3 mAChR expressed in CHO-FlpIn cells assessed as IP-one accumulation at 100 uM after 40 mins by HTRF assay relative to ACh. It is filed as cell-based.
Target sequence in this assay (P20309 whole entry, looked up): as the sequence (P20309 whole entry) above
The target of experiment [19] is T2, Muscarinic acetylcholine receptor M1. Put plainly: Displacement of [3H]N-methyl-scopolamine bromide from human recombinant muscarinic M1 receptor expressed in HEK293T cell membranes after 1 hr by liquid scintillation counting method. It is filed as cell-based, HEK-293T.
The target of experiment [20] is T5, Muscarinic acetylcholine receptor M1 (Homo sapiens). As to the kind of experiment: Agonist activity at recombinant human muscarinic M1 receptor expressed in CHO cells assessed as upregulation in ERK1/2 phosphorylation after 5 mins by alphascreen assay relative to ACh. It is filed as cell-based.
For experiment [21], the target named is T1, Muscarinic acetylcholine receptor M2. Put plainly: Displacement of [3H]N-methyl-scopolamine from human recombinant muscarinic M2 receptor expressed in CHO-FlpIn cells after 6 hrs by liquid scintillation counting method. The note with it: read-out: Ki(app). It is filed as cell-based.
For experiment [22] the target is unchanged. Put plainly: Agonist activity at recombinant human muscarinic M2 receptor expressed in CHO cells assessed as upregulation in ERK1/2 phosphorylation after 5 mins by alphascreen assay. It is filed as cell-based.
Experiment [23] addresses T3, Muscarinic acetylcholine receptor M2 (Homo sapiens). As to the kind of experiment: Agonist activity at Gi/o protein-coupled recombinant human muscarinic M2 receptor expressed in CHO-FlpIn cells preincubated for 60 mins followed by [35S]GTPgammaS addition after 30 mins by liquid scintillation counting method relative to ACh. The experiment is classed as functional, cell-based. The method, boiled down: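 Membranes (15 μg) came from CHO cells stably expressing M2R. They were equilibrated 60 min at 30 °C in buffer containing GDP plus ACh or compound. [35S]GTPγS (1 nM) was then added for 30 min at 30 °C. Samples were filtered on GF/B filters, washed with ice-cold 0.9% NaCl and counted by scintillation.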

In experiment [24] the target is T4, Muscarinic acetylcholine receptor M3. The source holds these as a separate data set.
Target sequence in this assay (P20309 whole entry, looked up): as the sequence (P20309 whole entry) above
Experiment [25] concerns the target Neuronal acetylcholine receptor; alpha4/beta2 (Homo sapiens, UniProt P17787+P43681). As to the kind of experiment: Displacement of [3H]cytisine from alpha4beta2 nAChR expressed in human recombinant SH-SY5Y cell membranes after 120 mins.
The target in experiment [26] is T3, Muscarinic acetylcholine receptor M2 (Homo sapiens). To be noted: 10 uM.

Neuronal acetylcholine receptor; alpha4/beta2, sequence (P17787 whole entry): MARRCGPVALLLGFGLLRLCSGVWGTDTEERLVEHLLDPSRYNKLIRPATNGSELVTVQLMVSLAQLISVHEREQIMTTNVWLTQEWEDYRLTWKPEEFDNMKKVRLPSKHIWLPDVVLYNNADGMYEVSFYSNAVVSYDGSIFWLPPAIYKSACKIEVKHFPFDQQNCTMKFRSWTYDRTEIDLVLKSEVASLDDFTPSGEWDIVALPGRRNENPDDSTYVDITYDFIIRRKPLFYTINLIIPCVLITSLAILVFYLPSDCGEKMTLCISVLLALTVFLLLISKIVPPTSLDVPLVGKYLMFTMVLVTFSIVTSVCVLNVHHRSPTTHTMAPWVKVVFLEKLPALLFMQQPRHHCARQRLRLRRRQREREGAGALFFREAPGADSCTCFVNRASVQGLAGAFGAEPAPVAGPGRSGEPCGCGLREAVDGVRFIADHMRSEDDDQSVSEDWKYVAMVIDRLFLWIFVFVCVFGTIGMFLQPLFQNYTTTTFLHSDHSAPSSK
Neuronal acetylcholine receptor; alpha4/beta2, sequence (P43681 whole entry): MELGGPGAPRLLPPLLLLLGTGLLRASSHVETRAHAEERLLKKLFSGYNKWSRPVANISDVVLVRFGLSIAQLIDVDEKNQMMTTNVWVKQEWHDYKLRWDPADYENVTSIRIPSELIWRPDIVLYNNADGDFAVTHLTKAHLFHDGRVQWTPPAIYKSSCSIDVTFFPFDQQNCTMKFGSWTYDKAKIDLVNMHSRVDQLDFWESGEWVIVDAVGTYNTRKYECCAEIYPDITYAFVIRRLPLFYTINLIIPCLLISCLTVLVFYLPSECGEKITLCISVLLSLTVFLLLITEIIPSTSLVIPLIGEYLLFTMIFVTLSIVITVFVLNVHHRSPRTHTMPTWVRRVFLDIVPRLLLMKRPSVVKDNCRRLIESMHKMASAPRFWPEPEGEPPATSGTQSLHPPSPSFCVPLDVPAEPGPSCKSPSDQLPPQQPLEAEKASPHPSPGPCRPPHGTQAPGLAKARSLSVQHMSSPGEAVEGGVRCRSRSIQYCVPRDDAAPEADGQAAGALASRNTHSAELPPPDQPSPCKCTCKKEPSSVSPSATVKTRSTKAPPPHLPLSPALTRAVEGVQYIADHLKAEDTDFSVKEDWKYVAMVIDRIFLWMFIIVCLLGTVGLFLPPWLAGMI

For orientation: EC50 means the concentration that produces a half-maximal response. The Emax is the greatest response seen or fitted, relative to the assay's reference. Take `COc1cccc(CC[N+](C)(C)C)c1`: the EC50 in experiment [1] is 6.3 µM; in experiment [2], 9.1 µM; in experiment [4], 12 µM; in experiment [5], 540 nM; in [6], 7.8 µM; in experiment [9] it was 14 µM. Further, the results for the EC50 in experiment [14] and in experiment [22] were 10 µM and 830 nM, respectively. For the same compound, the Emax in [3] stood at 108%; in experiment [12], 75%; in [13], 48%; in [15], 92%; in experiment [16], 133%; in experiment [18] it was 43%. For the same compound, the Emax in [20] was found to be 53%; in experiment [23], 100%. In addition, in experiment [7], the result was inactive. For the same compound, the Ki in experiment [8] was greater than 50 µM; in experiment [10] it was 52 µM; in experiment [11] it was 14 µM; in experiment [17] it was 81 µM; in [19] it was 33 µM; in experiment [21], 9.1 µM.
On to `C[N+](C)(C)CCc1ccc2c(c1)OCC2`, for which the EC50 in experiment [1] worked out at 11 µM; in [2] it was 4.8 µM; in [4], 21 µM; in experiment [6], 3.3 µM; in [9] it was 17 µM; in [14] it was 3.7 µM. Also, the EC50 in experiment [22] was found to be 240 nM. The Emax was determined as 102% in experiment [3]; 62% in experiment [12]; 8% in experiment [13]; 100% in [15]; 118% in experiment [16]; 17% in experiment [18]. In addition, the Emax in [23] was determined as 100%. Also, the pEC50 in experiment [24] was determined as 5.43 µM. For the same compound, the outcome in [7] was inactive. For the same compound, the Ki in [8] is 6.3 µM; in experiment [10], 6.8 µM; in experiment [11], 13 µM; in [17] it was 7.8 µM; in [19] it was 6.4 µM; in [21], 2 µM. The Ki in experiment [25] stood at 9.7 µM.
Regarding `COc1cccc(CCC[N+](C)(C)C)c1`, the Ki was found to be 0.62 µM in experiment [8], 0.63 µM in experiment [11] and 0.33 µM in [19]. For the same compound, in [26], the Emax was less than 10%.
